Tcruzi prolif: inhibitors of T. cruzi proliferation. T. cruzi beta-gal in NIH3T3, GalScreen luminescence, 90 h. inhibition, % at 8.34 µM. actives 5.9% (n = 77,000). AID 624255;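 active = mean inhibition above about 93%, with at least 55% of replicates each passing it, limit read from the data, passing the limit was not always enough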
Pf Dd2 inh: P. falciparum Dd2 growth inhibition; activity change, % at 10 µM; actives 2.3% (n = 94,000); SYBR Green, 72 h; active compounds read low; in the data active = activity change below about -80%
KDM4C inh: blocks human GASC-1 (KDM4C) demethylase activity; Q9H3R0; GST-KDM4C 2-372, H3K9me3 peptide, LANCE TR-FRET; inhibition, % at 12.5 µM; actives 0.15% (n = 96,000);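 active = mean replicate inhibition above about 25%, with at least 55% of replicates also reaching it, limit read from the data, passing the limit was not always enough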
Target sequence (Q9H3R0 2-372 limits assumed): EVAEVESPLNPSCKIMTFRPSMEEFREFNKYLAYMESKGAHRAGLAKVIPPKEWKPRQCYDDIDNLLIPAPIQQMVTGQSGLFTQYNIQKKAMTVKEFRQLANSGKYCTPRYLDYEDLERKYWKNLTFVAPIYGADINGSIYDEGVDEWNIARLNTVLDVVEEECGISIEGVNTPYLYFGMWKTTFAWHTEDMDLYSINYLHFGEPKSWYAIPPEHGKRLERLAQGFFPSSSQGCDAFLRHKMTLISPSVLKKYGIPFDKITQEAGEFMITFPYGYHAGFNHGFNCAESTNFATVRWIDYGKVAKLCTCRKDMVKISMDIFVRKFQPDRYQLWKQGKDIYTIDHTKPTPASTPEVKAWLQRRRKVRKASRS
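Test system – GST-tagged GASC-1 (JMJD2C) catalytic fragment, aa 2-372 · Medium – HEPES buffer, pH 7.5, plus ascorbate · Reagent – H3K9me3 peptide with Fe(II)/2OG · Compound – one test concentration per compound · Timing – 30 min reaction, 60 min detection, RT · Technique – TR-FRET with Eu antibody and ULight streptavidin, EDTA stop · Read-out basis – inhibition from TR-FRET ratio decrease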
IDH1 R132H inh: inhibitors of human IDH1 R132H | O75874 | IDH1 R132H reductase, diaphorase/resazurin fluorescence, 60 min | inhibition, % at 10 µM | actives 0.18% (n = 70,000); in the data active = inhibition above about 34%
Large screens that a line does not name were inactive. Hits are enriched below; roughly 5.9% of the tested compounds scored in any of these assays.

C[C@@H]1CN([C@@H](C)CO)C(=O)c2cc(NC(=O)Nc3cccc4ccccc34)ccc2O[C@@H](C)CCCCO[C@@H]1CN(C)S(=O)(=O)c1ccc(F)cc1	Pf Dd2 inh -83
C[C@@H]1CN([C@H](C)CO)C(=O)Cc2cc(NS(=O)(=O)c3ccc(Cl)cc3)ccc2O[C@H]1CN(C)Cc1ccc(Oc2ccccc2)cc1	none
C[C@H](CO)N1C[C@H](C)[C@@H](CN(C)Cc2ccc3c(c2)OCO3)Oc2c(NC(=O)CCCCCC(=O)Nc3ccccc3N)cccc2C1=O	Pf Dd2 inh -85.5 (no result: Tcruzi prolif)
O=C(C1CCCC1)N1CC[C@@H]2[C@@H](CO)Nc3ccc(-c4cccc(F)c4)cc3[C@@H]21	none (no result: Tcruzi prolif, IDH1 R132H inh)
CN(C)Cc1cn(CC[C@@H]2CC[C@H](NS(=O)(=O)c3ccccc3)[C@H](CO)O2)nn1	none (no result: Tcruzi prolif, Pf Dd2 inh)
C[C@H]1CCCCO[C@@H](CN(C)Cc2ccc3c(c2)OCO3)[C@@H](C)CN([C@@H](C)CO)C(=O)c2cc(NC(=O)Nc3ccccc3)ccc2O1	Pf Dd2 inh -82.4 (no result: IDH1 R132H inh)
C[C@@H]1CN([C@H](C)CO)C(=O)c2cc(C3=CCCC3)cnc2O[C@H]1CN(C)C(=O)Nc1ccc(F)cc1	none (no result: IDH1 R132H inh)
C[C@@H]1CN([C@H](C)CO)C(=O)c2cc(NC(=O)Nc3ccc(C(F)(F)F)cc3)ccc2O[C@H]1CN(C)S(=O)(=O)c1cccs1	none (no result: IDH1 R132H inh)
CCOC(=O)Cc1cc(C(=O)c2ccc(OC)cc2)sc1-c1ccc(OC)cc1	none (no result: Tcruzi prolif, Pf Dd2 inh, KDM4C inh)
C[C@@H]1CN([C@H](C)CO)C(=O)c2cc(NC(=O)Nc3ccccc3)ccc2O[C@@H](C)CCCCO[C@@H]1CN(C)C(=O)NC1CCCCC1	Pf Dd2 inh -85 (no result: IDH1 R132H inh)
C[C@@H]1CN([C@@H](C)CO)C(=O)c2cccc(N(C)C)c2O[C@@H]1CN(C)C(=O)Nc1cccc2ccccc12	Pf Dd2 inh -83.0
C[C@H](CO)N1C[C@H](C)[C@H](CN(C)Cc2ccc(Cl)c(Cl)c2)Oc2c(NC(=O)CCCCCC(=O)Nc3ccccc3N)cccc2C1=O	Pf Dd2 inh -88 (no result: Tcruzi prolif)
CCCc1cn(CC[C@H]2CC[C@@H](NS(=O)(=O)c3ccc(-c4ccccc4)cc3)[C@@H](CO)O2)nn1	Pf Dd2 inh -94
CO[C@@H](CN(C)C(=O)Nc1ccc(C(F)(F)F)cc1)[C@@H](C)CN(Cc1ccccc1Cl)[C@@H](C)CO	none
C[C@@H]1CN([C@@H](C)CO)C(=O)c2cccc(NC(=O)Nc3cccc4ccccc34)c2O[C@H]1CN(C)C(=O)NC1CCCCC1	Pf Dd2 inh -89.2
C[C@H](CO)N1C[C@H](C)[C@@H](CN(C)Cc2ccc(-c3ccccc3)cc2)Oc2ccc(NS(=O)(=O)c3ccc(Cl)cc3)cc2C1=O	none (no result: IDH1 R132H inh)
O=C(C1CCCC1)N1CC[C@@H]2[C@H](CO)Nc3ccc(C4=CCCCC4)cc3[C@@H]21	Pf Dd2 inh -83 (no result: Tcruzi prolif, IDH1 R132H inh)
C[C@@H]1CCCCO[C@H](CN(C)S(=O)(=O)c2ccc(Cl)cc2)[C@@H](C)CN([C@H](C)CO)C(=O)c2cc(NC(=O)CCCCCC(=O)Nc3ccccc3N)ccc2O1	Pf Dd2 inh -85 (no result: Tcruzi prolif)
COc1ccc(S(=O)(=O)Nc2ccc3c(c2)C(=O)N([C@H](C)CO)C[C@@H](C)[C@H](CN(C)Cc2ccc(Cl)c(Cl)c2)OCCCC[C@H](C)O3)cc1	Pf Dd2 inh -84.3 (no result: IDH1 R132H inh)
C[C@@H]1CN([C@H](C)CO)C(=O)c2cc(/C=C/c3ccccc3)cnc2O[C@@H]1CN(C)Cc1ccccc1	none
Cc1ccc(S(=O)(=O)N(C)C[C@@H]2OCc3ccccc3-c3c(n(C)c4ccccc34)C(=O)N([C@H](C)CO)C[C@H]2C)cc1	Pf Dd2 inh -82
C/C=C/c1ccc2c(c1)O[C@H](CN(C)Cc1ccc(F)cc1)[C@H](C)CN([C@@H](C)CO)S2(=O)=O	none
CN(CCO)c1ccc(/C=N/NC(=O)CCCCCC(=O)NO)cc1	none (no result: Tcruzi prolif, Pf Dd2 inh, KDM4C inh)
Cc1noc(C)c1S(=O)(=O)N(C)C[C@@H]1OCCCC[C@H](C)Oc2ccc(NC(=O)Nc3ccc(C(F)(F)F)cc3)cc2C(=O)N([C@H](C)CO)C[C@H]1C	none
Cc1noc(C)c1S(=O)(=O)N(C)C[C@H]1OCCCC[C@@H](C)Oc2ccc(NC(=O)Nc3ccc4c(c3)OCO4)cc2C(=O)N([C@@H](C)CO)C[C@@H]1C	Pf Dd2 inh -86.1
Cc1nc(N2[C@H](CO)[C@H](c3ccccc3)[C@H]2CNCC2CCCC2)sc1C	Pf Dd2 inh -90 (no result: Tcruzi prolif, IDH1 R132H inh)
Cc1noc(C)c1S(=O)(=O)N(C)C[C@H]1OCCCC[C@H](C)Oc2ccc(NC(=O)Nc3ccc(C(F)(F)F)cc3)cc2C(=O)N([C@@H](C)CO)C[C@@H]1C	Tcruzi prolif 88.9, Pf Dd2 inh -83.3
Cc1ccc(S(=O)(=O)Nc2ccc3c(c2)C(=O)N([C@H](C)CO)C[C@@H](C)[C@H](CN(C)S(=O)(=O)c2ccc(Cl)cc2)OCCCC[C@H](C)O3)cc1	none (no result: Tcruzi prolif)
COc1ccc(-c2ccc3c(c2)[C@@H]2[C@@H](CCN2C(=O)C2CCC2)[C@H](CO)N3C)cc1	none (no result: Tcruzi prolif, IDH1 R132H inh)
COc1ccc(C#Cc2ccc3c(c2)[C@H]2[C@H](CCN2C(=O)C2CCCC2)[C@@H](CO)N3)cc1	Pf Dd2 inh -95 (no result: Tcruzi prolif, IDH1 R132H inh)
Cc1cc(-c2ccccc2)nc(SCC(=O)Nc2ccc(I)cc2)n1	none (no result: Tcruzi prolif, Pf Dd2 inh, KDM4C inh)
CCOc1ccc2nc(NS(=O)(=O)c3ccc(C)c([N+](=O)[O-])c3)sc2c1	none (no result: Tcruzi prolif, Pf Dd2 inh, KDM4C inh)
C[C@H]1CN([C@@H](C)CO)C(=O)Cc2cc(NC(=O)C3CCCCC3)ccc2O[C@@H]1CN(C)CC1CC1	none
C[C@@H]1CCCCO[C@H](CN(C)Cc2ccccc2)[C@H](C)CN([C@@H](C)CO)C(=O)c2cc(NC(=O)Nc3ccc(F)cc3)ccc2O1	Pf Dd2 inh -84.4 (no result: IDH1 R132H inh)
C[C@@H]1CN([C@H](C)CO)C(=O)c2cc(NC(=O)NC3CCCCC3)ccc2O[C@@H](C)CCCCO[C@@H]1CN(C)C(=O)Nc1ccc(F)cc1	Pf Dd2 inh -88 (no result: Tcruzi prolif)
C[C@H]1CN([C@@H](C)CO)C(=O)c2cccc(NS(=O)(=O)c3cn(C)cn3)c2O[C@H]1CN(C)C(=O)Nc1ccc(C(F)(F)F)cc1	Pf Dd2 inh -85
CC(C)CC#Cc1ccc2c(c1)O[C@H](CN(C)C(=O)Nc1ccccc1F)[C@@H](C)CN([C@@H](C)CO)S2(=O)=O	none
C[C@H](CO)N1C[C@H](C)[C@@H](CN(C)Cc2ccc(C(F)(F)F)cc2)OCCCC[C@H](C)Oc2ccc(NC(=O)Cc3ccccc3)cc2C1=O	Pf Dd2 inh -81.4
C[C@H](CO)N1C[C@H](C)[C@H](CN(C)C(=O)Nc2ccc(C(F)(F)F)cc2)Oc2ccc(NC(=O)Nc3cccc4ccccc34)cc2C1=O	Pf Dd2 inh -83
O=S(=O)(N[C@H]1CC[C@@H](CCn2cc(C3(O)CCCC3)nn2)O[C@@H]1CO)c1ccc(F)cc1	KDM4C inh 36
C[C@@H]1CCCCO[C@H](CN(C)C(=O)C2CCCCC2)[C@@H](C)CN([C@@H](C)CO)C(=O)c2cc(NC(=O)Cc3ccccc3)ccc2O1	Pf Dd2 inh -84.9 (no result: IDH1 R132H inh)
O=C(C[C@@H]1CC[C@@H]2[C@H](COC[C@@H](O)CN2Cc2ccccc2F)O1)NCc1ccccc1F	none (no result: IDH1 R132H inh)

Bioassay records: PubChem BioAssay, Broad Institute
